Laboratory results as given in ChEMBL document CHEMBL1145040, “Biaryl analogues of conformationally constrained tricyclic tropanes as potent and selective norepinephrine reuptake inhibitors: synthesis and evaluation of their uptake inhibition at monoamine transporter sites” (J Med Chem, 2003).

Columns and labels:
[1] = biological target: Norepinephrine transporter (Rattus norvegicus, UniProt Q9WTR4); experiment: Ability to inhibit [3H]NE reuptake at norepinephrine transporter from rat brain
Summary of the method: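 Synaptosomes (P2, rat brain) in modified KRH buffer (pH 7.4, nialamide) with drug, 30 min at 4 °C then 15 min at 37 °C. [3H]NE (9 nM final) uptake for 5 min; terminated by cold sodium-free buffer, GF/C filtration and scintillation counting. Specific uptake defined with 3 μM desipramine.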

[2] = biological target: Monoamine transporters; Norepininephrine & dopamine (Rattus norvegicus) (UniProt P23977+Q9WTR4); experiment: Uptake ratio at norepinephrine to dopamine transporters from rat brain
Summary of the method: (§1)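 Selectivity ratios calculated from Ki values of the rat brain synaptosomal [3H]DA, [3H]5-HT and [3H]NE uptake inhibition assays.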

[3] = biological target: Monoamine transporters; Norepinephrine & serotonin (Rattus norvegicus) (UniProt P31652+Q9WTR4); experiment: Uptake ratio at norepinephrine to serotonin transporters from rat brain; summary of the method: as §1
[4] = biological target: Sodium-dependent dopamine transporter (Rattus norvegicus, UniProt P23977); experiment: Ability to inhibit [3H]DA reuptake at dopamine transporter from rat brain
Summary of the method: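 Rat brain P2 synaptosomes in modified KRH buffer (pH 7.4, nialamide); drug preincubation 30 min at 4 °C, then 15 min at 37 °C. [3H]DA (~5 nM final) uptake for 5 min, ended with cold sodium-free buffer, GF/C filtration and scintillation counting.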

[5] = biological target: Sodium-dependent serotonin transporter (Rattus norvegicus, UniProt P31652); experiment: Ability to inhibit [3H]5-HT reuptake at serotonin transporter from rat brain
Summary of the method: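 P2 synaptosomes from rat brain in modified KRH buffer (pH 7.4, nialamide), preincubated with drug 30 min at 4 °C, then 15 min at 37 °C. [3H]5-HT (~5 nM final) added for 5 min; stopped with cold sodium-free buffer, then GF/C filtration and scintillation counting. Nonspecific uptake set with 10 μM fluoxetine.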

[6] = biological target: Monoamine transporters; serotonin & dopamine (Rattus norvegicus) (UniProt P31652+P23977); experiment: Uptake ratio at serotonin to dopamine transporters from rat brain; summary of the method: as §1
Sequence of Monoamine transporters; serotonin & dopamine (Rattus norvegicus) (P23977 whole entry, looked up): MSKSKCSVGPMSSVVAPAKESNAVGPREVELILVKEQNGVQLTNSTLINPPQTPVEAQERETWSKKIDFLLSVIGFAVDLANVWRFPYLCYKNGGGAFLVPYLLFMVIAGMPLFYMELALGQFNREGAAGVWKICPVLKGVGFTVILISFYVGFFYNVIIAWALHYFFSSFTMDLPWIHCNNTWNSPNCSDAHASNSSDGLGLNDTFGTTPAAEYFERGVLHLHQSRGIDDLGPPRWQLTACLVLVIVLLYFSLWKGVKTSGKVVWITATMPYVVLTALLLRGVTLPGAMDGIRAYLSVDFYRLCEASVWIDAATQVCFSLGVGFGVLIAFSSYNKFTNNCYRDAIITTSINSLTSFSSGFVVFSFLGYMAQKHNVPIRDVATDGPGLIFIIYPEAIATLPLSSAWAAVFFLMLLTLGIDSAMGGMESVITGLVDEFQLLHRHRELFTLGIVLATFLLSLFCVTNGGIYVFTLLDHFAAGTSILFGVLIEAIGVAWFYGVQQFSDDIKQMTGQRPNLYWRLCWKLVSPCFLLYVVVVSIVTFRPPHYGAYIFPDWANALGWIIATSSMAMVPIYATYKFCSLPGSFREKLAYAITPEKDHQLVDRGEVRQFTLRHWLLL
Sequence of Monoamine transporters; serotonin & dopamine (Rattus norvegicus) (P31652 whole entry, looked up): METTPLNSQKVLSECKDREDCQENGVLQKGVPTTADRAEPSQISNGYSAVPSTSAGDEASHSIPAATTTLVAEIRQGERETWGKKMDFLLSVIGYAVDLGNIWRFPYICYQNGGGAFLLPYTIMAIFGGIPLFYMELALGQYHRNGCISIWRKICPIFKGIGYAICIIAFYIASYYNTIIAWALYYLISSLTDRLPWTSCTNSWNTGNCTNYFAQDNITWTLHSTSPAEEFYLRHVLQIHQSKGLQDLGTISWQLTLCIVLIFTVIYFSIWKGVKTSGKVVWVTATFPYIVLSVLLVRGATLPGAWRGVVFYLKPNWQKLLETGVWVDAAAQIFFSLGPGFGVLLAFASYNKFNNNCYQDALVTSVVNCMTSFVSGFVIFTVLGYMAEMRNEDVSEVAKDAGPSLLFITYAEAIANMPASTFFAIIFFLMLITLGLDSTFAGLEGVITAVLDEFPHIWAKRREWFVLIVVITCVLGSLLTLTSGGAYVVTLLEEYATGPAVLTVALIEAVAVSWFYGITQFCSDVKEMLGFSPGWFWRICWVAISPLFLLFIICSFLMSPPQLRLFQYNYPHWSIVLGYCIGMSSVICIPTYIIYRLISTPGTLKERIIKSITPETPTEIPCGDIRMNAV

Sequence of Norepinephrine transporter (Q9WTR4 whole entry): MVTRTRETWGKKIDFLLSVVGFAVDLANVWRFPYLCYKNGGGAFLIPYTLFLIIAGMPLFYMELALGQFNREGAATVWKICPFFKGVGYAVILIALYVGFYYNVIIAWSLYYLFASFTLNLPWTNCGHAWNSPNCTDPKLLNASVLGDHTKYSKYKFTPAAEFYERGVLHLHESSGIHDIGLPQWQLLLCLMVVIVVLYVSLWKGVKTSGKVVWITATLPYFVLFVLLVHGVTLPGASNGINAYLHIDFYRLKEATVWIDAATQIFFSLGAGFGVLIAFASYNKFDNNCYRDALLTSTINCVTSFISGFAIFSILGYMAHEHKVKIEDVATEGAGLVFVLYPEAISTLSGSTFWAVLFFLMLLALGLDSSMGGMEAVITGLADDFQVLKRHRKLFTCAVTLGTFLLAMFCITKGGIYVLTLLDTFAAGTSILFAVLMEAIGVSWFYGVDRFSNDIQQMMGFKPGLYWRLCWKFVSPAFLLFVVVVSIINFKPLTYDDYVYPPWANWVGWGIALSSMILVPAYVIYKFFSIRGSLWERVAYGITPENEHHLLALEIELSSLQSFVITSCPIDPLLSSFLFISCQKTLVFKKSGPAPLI
Sequence of Sodium-dependent serotonin transporter (P31652 whole entry): as the sequence (P31652 whole entry, looked up) above
Sequence of Sodium-dependent dopamine transporter (P23977 whole entry): as the sequence (P23977 whole entry, looked up) above

Structure (SMILES)	Ki [1] [nM]	Ratio [2]	Ratio [3]	Ki [4] [nM]	Ki [5] [nM]	Ratio [6]
COC(=O)[C@@H]1C2CCC3CCC1N(C/C2=C\c1ccc(-c2ccccc2)cc1)C3 (some centres undefined)	12	0.02	0.02	477	614	1.29
COC(=O)C1C2CCC3CCC1N(C/C2=C\c1ccc(-c2ccc(I)cc2)cc1)C3 (centres undefined)	114	0.3	–	377	660	1.75
COC(=O)C1C2CCC3CCC1N(C/C2=C\c1ccc(-c2ccc(OC)cc2)s1)C3 (centres undefined)	10.3	0.03	0.02	317	531	1.43
CC(=O)OCC1C2CCC3CCC1N(C/C2=C\c1ccc(-c2ccccc2)cc1)C3 (centres undefined)	57	0.35	1.24	165	46	0.28
COC(=O)C1C2CCC3CCC1N(C/C2=C\c1ccc(-c2cc(Cl)cc(Cl)c2)cc1)C3 (centres undefined)	61	0.58	0.16	106	383	3.62
COC(=O)C1C2CCC3CCC1N(C/C2=C\c1ccc(-c2ccc(C#N)cc2)cc1)C3 (centres undefined)	32.4	0.69	0.04	47	909	19.3
COC(=O)C1C2CCC3CCC1N(C/C2=C\c1ccc(-c2ccco2)cc1)C3 (centres undefined)	13.9	0.14	0.06	98	248	2.54
COC(=O)C1C2CCC3CCC1N(C/C2=C\c1ccc(-n2cccc2)cc1)C3 (centres undefined)	45.9	0.08	0.31	568	149	0.26
COC(=O)C1C2CCC3CCC1N(C/C2=C\c1ccc(-c2ccc(OC)cc2)cc1)C3 (centres undefined)	39	0.05	0	841	3390	4.04
COC(=O)C1C2CCC3CCC1N(C/C2=C\c1ccc(-c2ccsc2)cc1)C3 (centres undefined)	20.5	0.07	0.14	277	145	0.52
COC(=O)C1C2CCC3CCC1N(C/C2=C\c1ccc(-c2ccc(Cl)c(Cl)c2)cc1)C3 (centres undefined)	9.7	0.04	0.04	236	239	1.01
COC(=O)C1C2CCC3CCC1N(C/C2=C\c1ccc(-c2cccc(Cl)c2)cc1)C3 (centres undefined)	17.5	0.2	0.08	89	213	2.4
COC(=O)C1C2CCC3CCC1N(C/C2=C\c1ccc(-c2ccc(C)cc2)cc1)C3 (centres undefined)	22.7	0.11	0.02	214	1490	6.97
COC(=O)C1C2CCC3CCC1N(C/C2=C\c1ccc(-c2ccccc2)s1)C3 (centres undefined)	13.5	0.08	0.19	179	71	0.4
O=C(OCC1C2CCC3CCC1N(C/C2=C\c1ccc(-c2ccc(Cl)c(Cl)c2)c(Cl)c1)C3)c1ccccc1 (centres undefined)	> 10000	–	–	5640	956	0.17
COC(=O)C1C2CCC3CCC1N(C/C2=C\c1ccc(-c2ccccc2)c(Cl)c1)C3 (centres undefined)	991	0.23	2.71	4260	366	0.09
COC(=O)C1C2CCC3CCC1N(C/C2=C\c1ccc(-c2ccc(N(C)C)cc2)cc1)C3 (centres undefined)	57.9	0.05	0.06	1050	1000	0.95
COC(=O)C1C2CCC3CCC1N(C/C2=C\c1ccc(-c2ccc(C)s2)cc1)C3 (centres undefined)	22.5	–	0.11	674	200	0.3
COC(=O)C1C2CCC3CCC1N(C/C2=C\c1ccc(-c2ccc(C(F)(F)F)cc2)cc1)C3 (centres undefined)	1150	0.37	0.52	3130	2210	0.71
COC(=O)C1C2CCC3CCC1N(C/C2=C\c1ccc(-c2ccc(Cl)cc2)cc1)C3 (centres undefined)	739	1.77	0.59	417	1260	3.03
COC(=O)C1C2CCC3CCC1N(C/C2=C\c1ccc(-c2cccs2)cc1)C3 (centres undefined)	19.8	0.13	0.27	155	73	0.47
OC[C@@H]1C2CCC3CCC1N(C/C2=C\c1ccc(-c2ccccc2)cc1)C3 (some centres undefined)	183	0.14	0.12	1300	1540	1.19
COC(=O)C1C2CCC3CCC1N(C/C2=C\c1ccc(-c2ccc(Cl)cc2Cl)cc1)C3 (centres undefined)	466	0.29	1.19	1590	393	0.25
